Laboratory results as given in ChEMBL document CHEMBL4376885 (J Med Chem, 2020).

Experiments:
[1] = system: Human immunodeficiency virus 1; test: Antiviral activity against HIV1 3B infected in human MT4 cells assessed as protection against virus-induced cytopathic effect incubated for 5 days by MTT assay; format: functional, organism-based; details: Human immunodeficiency virus 1, 3B, MT4, 120 h
[2] = system: Human immunodeficiency virus 1; test: Antiviral activity against NNRTI-resistant HIV1 RES056 containing reverse transcriptase K103N+Y181C mutant infected in human MT4 cells assessed as protection against virus-induced cytopathic effect incubated for 5 days by MTT assay; format: functional, organism-based; details: Human immunodeficiency virus 1, RES056, MT4, 120 h
[3] = system: Human immunodeficiency virus 1; test: Antiviral activity against HIV1 containing reverse transcriptase F227L+V106A mutant infected in human MT4 cells assessed as protection against virus-induced cytopathic effect incubated for 5 days by MTT assay; format: functional, organism-based; details: Human immunodeficiency virus 1, MT4, 120 h
[4] = Tmax in Kunming mouse at 2 mg/kg, iv by LC-MS/MS analysis; format: ADME, organism-based; details: in vivo
How it was run: (§1)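 Single dose, intravenous at 2 mg/kg or oral at 10 mg/kg, in Wistar rats and Kunming mice.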

[5] = Toxicity in Kunming mouse assessed as induction of body weight changes at 2000 mg/kg, po administered as single dose measured during 7 days post dose; format: organism-based; details: in vivo, 168 h
How it was run: (§2)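 Kunming mice received a single oral 2000 mg/kg dose and were followed for 7 days alongside an untreated control group. Mortality, poisoning symptoms and behaviour were recorded, and relative body-weight change was tracked.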

[6] = Toxicity in Kunming mouse assessed as induction of abnormal behaviors at 2000 mg/kg, po administered as single dose measured during 7 days post dose; format: organism-based; details: in vivo, 168 h; how it was run: as §2
Cytochrome P450 2D6 = Cytochrome P450 2D6 (Homo sapiens, UniProt P10635); test: Inhibition of CYP2D6 in human liver microsomes using dextromethorphan substrate in presence of NADPH incubated for 10 mins; format: ADME
Chain of Cytochrome P450 2D6 (P10635 whole entry): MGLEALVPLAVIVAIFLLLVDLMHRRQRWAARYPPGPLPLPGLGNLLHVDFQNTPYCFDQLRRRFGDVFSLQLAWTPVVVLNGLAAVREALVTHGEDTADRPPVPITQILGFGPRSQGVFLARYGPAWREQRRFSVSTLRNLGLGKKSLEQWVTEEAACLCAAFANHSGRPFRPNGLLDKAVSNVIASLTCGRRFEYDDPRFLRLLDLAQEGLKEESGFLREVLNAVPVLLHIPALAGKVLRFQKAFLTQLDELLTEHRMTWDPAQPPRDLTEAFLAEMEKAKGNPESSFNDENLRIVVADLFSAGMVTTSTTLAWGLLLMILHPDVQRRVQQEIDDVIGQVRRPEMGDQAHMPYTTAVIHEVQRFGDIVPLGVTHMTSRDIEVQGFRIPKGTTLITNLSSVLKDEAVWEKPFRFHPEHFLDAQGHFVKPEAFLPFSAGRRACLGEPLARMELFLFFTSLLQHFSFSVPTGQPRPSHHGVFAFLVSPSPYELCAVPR

[7] = system: Human immunodeficiency virus 1; test: Antiviral activity against HIV1 containing reverse transcriptase K103N mutant infected in human MT4 cells assessed as protection against virus-induced cytopathic effect incubated for 5 days by MTT assay; format: functional, organism-based; details: Human immunodeficiency virus 1, MT4, 120 h
[8] = system: Human immunodeficiency virus 1; test: Antiviral activity against HIV1 containing reverse transcriptase E138K mutant infected in human MT4 cells assessed as protection against virus-induced cytopathic effect incubated for 5 days by MTT assay; format: functional, organism-based; details: Human immunodeficiency virus 1, MT4, 120 h
[9] = Tmax in Wistar rat at 10 mg/kg, po by LC-MS/MS analysis; format: ADME, organism-based; details: in vivo; how it was run: as §1
[10] = Tmax in Wistar rat at 2 mg/kg, iv by LC-MS/MS analysis; format: ADME, organism-based; details: in vivo; how it was run: as §1
[11] = system: Human immunodeficiency virus 1; test: Antiviral activity against HIV1 containing reverse transcriptase Y188L mutant infected in human MT4 cells assessed as protection against virus-induced cytopathic effect incubated for 5 days by MTT assay; format: functional, organism-based; details: Human immunodeficiency virus 1, MT4, 120 h
[12] = Toxicity in Kunming mouse assessed as induction of mortality at 2000 mg/kg, po administered as single dose measured during 7 days post dose; format: organism-based; details: in vivo, 168 h; how it was run: as §2
[13] = Toxicity in Kunming mouse assessed as induction of poisoning symptoms at 2000 mg/kg, po administered as single dose measured during 7 days post dose; format: organism-based; details: in vivo, 168 h; how it was run: as §2
[14] = system: Human immunodeficiency virus 1; test: Antiviral activity against HIV1 containing reverse transcriptase L100I mutant infected in human MT4 cells assessed as protection against virus-induced cytopathic effect incubated for 5 days by MTT assay; format: functional, organism-based; details: Human immunodeficiency virus 1, MT4, 120 h
[15] = system: Human immunodeficiency virus 1; test: Antiviral activity against HIV1 containing reverse transcriptase Y181C mutant infected in human MT4 cells assessed as protection against virus-induced cytopathic effect incubated for 5 days by MTT assay; format: functional, organism-based; details: Human immunodeficiency virus 1, MT4, 120 h
[16] = Tmax in Kunming mouse at 10 mg/kg, po by LC-MS/MS analysis; format: ADME, organism-based; details: in vivo; how it was run: as §1

Q: Which EC50 [1] does the source give for `Cc1cc(C#N)cc(C)c1Oc1nc(Nc2ccc(C#N)cc2C(F)(F)F)nc2sccc12` here?
A: Its EC50 is 1280 nM.

Q: What does the source list for `Cc1cc(C#N)cc(C)c1Oc1nc(Nc2ccc(C#N)c(F)c2)nc2sccc12`?
A: EC50 [1]: 10.1 nM; EC50 [2]: 119 nM

Q: Which EC50 [3] does the source give for `Cc1cc(/C=C/C#N)cc(C)c1Oc1nc(Nc2ccc(C#N)c(F)c2)nc2ccsc12` here?
A: Its EC50 is 9.28 nM.

Q: And the Tmax [4]?
A: Its Tmax is 1.98 min.

Q: And the EC50 [1]?
A: Its EC50 is 8.6 nM.

Q: And the Activity [5]?
A: The Activity was “Non-Toxic”.

Q: And the Activity [6]?
A: The Activity was “Non-Toxic”.

Q: What about the IC50 (Cytochrome P450 2D6) of the same molecule?
A: The IC50 was over 50000 nM.

Q: What about the EC50 [7] of the same molecule?
A: Its EC50 is under 3.62 nM.

Q: And the EC50 [8]?
A: Its EC50 is 9.4 nM.

Q: And the Tmax [9]?
A: Its Tmax is 30 min.

Q: What about the Tmax [10] of the same molecule?
A: Its Tmax is 1.98 min.

Q: And the EC50 [11]?
A: Its EC50 is 8.15 nM.

Q: And the Activity [12]?
A: Its Activity is “Non-Toxic”.

Q: And the Activity [13]?
A: The Activity was “Non-Toxic”.

Q: What about the EC50 [2] of the same molecule?
A: Its EC50 is 21.5 nM.

Q: What about the EC50 [14] of the same molecule?
A: Its EC50 is under 3.62 nM.

Q: And the EC50 [15]?
A: The EC50 was 8.49 nM.

Q: And the Tmax [16]?
A: Its Tmax is 60 min.

Q: With `Cc1cc(C#N)cc(C)c1Oc1nc(Nc2ccc(C#N)c(F)c2)nc2c1COC2` as the molecule, how does the EC50 [1] read?
A: The EC50 was 2.99 nM.

Q: And the EC50 [2]?
A: The EC50 was 274 nM.

Q: What does the source list for `Cc1cc(C#N)cc(C)c1Oc1nc(Nc2ccc(C#N)c(F)c2)nc2c1CSC2`?
A: EC50 [1]: 20.7 nM; EC50 [2]: 611 nM

Q: What does the source list for `Cc1cc(C#N)cc(C)c1Oc1ccnc(Nc2ccc(C#N)c(F)c2)n1`?
A: EC50 [1]: 6.33 nM; EC50 [2]: 388 nM

Q: For `Cc1cc(C#N)cc(C)c1Oc1nc(Nc2ccc(C#N)c(F)c2)nc2ncsc12`, which EC50 [1] is on record?
A: Its EC50 is 3 nM.

Q: And the EC50 [2]?
A: Its EC50 is 131 nM.

Q: With `Cc1cc(C#N)cc(C)c1Oc1nc(Nc2ccc(C#N)c(F)c2)nc2ccsc12` as the molecule, how does the EC50 [1] read?
A: The EC50 was 6.74 nM.

Q: What about the EC50 [2] of the same molecule?
A: The EC50 was 50.1 nM.

Q: For `Cc1cc(/C=C/C#N)cc(C)c1Oc1nc(Nc2ccc(C#N)c(F)c2F)nc2ccsc12`, which EC50 [1] is on record?
A: The EC50 was 8.92 nM.

Q: What about the EC50 [2] of the same molecule?
A: The EC50 was 1090 nM.

Q: With `Cc1cc(C#N)cc(C)c1Oc1nc(Nc2ccc(C#N)c(F)c2)nc2c1CCC2` as the molecule, how does the EC50 [1] read?
A: The EC50 was 37.7 nM.

Q: And the EC50 [2]?
A: Its EC50 is 951 nM.

Q: With `Cc1cc(C#N)cc(C)c1Oc1nc(Nc2ccc(C#N)cc2C(F)(F)F)nc2ccsc12` as the molecule, how does the EC50 [1] read?
A: The EC50 was 896 nM.

Q: Which results are given for `Cc1cc(/C=C/C#N)cc(C)c1Oc1nc(Nc2ccc(C#N)c(C(F)(F)F)c2)nc2sccc12`?
A: EC50 [1]: 35.3 nM; EC50 [2]: 140 nM

Q: Which results are given for `Cc1cc(C#N)cc(C)c1Oc1nc(Nc2ccc(C#N)c(F)c2)nc2c1SCC2`?
A: EC50 [1]: 6.31 nM; EC50 [2]: 107 nM

Q: What does the source list for `Cc1cc(C#N)cc(C)c1Oc1nc(Nc2ccc(C#N)c(F)c2)nc2c1CCCC2`?
A: EC50 [1]: 11.3 nM; EC50 [2]: 180 nM

Q: Which EC50 [1] does the source give for `Cc1cc(/C=C/C#N)cc(C)c1Oc1nc(Nc2ccc(C#N)cc2F)nc2sccc12` here?
A: The EC50 was 7.13 nM.

Q: And the EC50 [2]?
A: The EC50 was 473 nM.

Q: Which EC50 [1] does the source give for `Cc1cc(/C=C/C#N)cc(C)c1Oc1nc(Nc2ccc(C#N)cc2C(F)(F)F)nc2sccc12` here?
A: Its EC50 is 166 nM.

Q: What does the source list for `Cc1cc(/C=C/C#N)cc(C)c1Oc1nc(Nc2ccc(C#N)c(F)c2)nc2sccc12`?
A: EC50 [3]: 32.8 nM; EC50 [1]: 7.64 nM; EC50 [7]: 7.36 nM; EC50 [8]: 29.7 nM; EC50 [11]: 35.7 nM; EC50 [2]: 33.4 nM; EC50 [14]: 5.55 nM; EC50 [15]: 26.3 nM

Q: Which EC50 [1] does the source give for `Cc1cc(C#N)cc(C)c1Oc1nc(Nc2ccc(C#N)c(F)c2)nc2cccc(F)c12` here?
A: Its EC50 is 12.3 nM.

Q: And the EC50 [2]?
A: The EC50 was 182 nM.

Q: Which EC50 [1] does the source give for `Cc1cc(C#N)cc(C)c1Oc1nc(Nc2ccc(C#N)c(C(F)(F)F)c2)nc2ccsc12` here?
A: The EC50 was 29.2 nM.

Q: Which EC50 [1] does the source give for `Cc1cc(C#N)cc(C)c1Oc1nc(Nc2ccc(C#N)cc2F)nc2sccc12` here?
A: The EC50 was 24 nM.

Q: With `Cc1cc(C#N)cc(C)c1Oc1nc(Nc2ccc(C#N)c(C(F)(F)F)c2)nc2sccc12` as the molecule, how does the EC50 [1] read?
A: Its EC50 is 44.9 nM.

Q: With `Cc1cc(C#N)cc(C)c1Oc1cc(Cl)nc(Nc2ccc(C#N)c(F)c2)n1` as the molecule, how does the EC50 [1] read?
A: Its EC50 is 48.9 nM.

Q: And the EC50 [2]?
A: Its EC50 is 898 nM.

Q: For `Cc1cc(C#N)cc(C)c1Oc1nc(Nc2ccc(C#N)c(F)c2)nc2scnc12`, which EC50 [1] is on record?
A: The EC50 was 3.72 nM.

Q: What about the EC50 [2] of the same molecule?
A: Its EC50 is 162 nM.

Q: With `Cc1cc(C#N)cc(C)c1Oc1nc(Nc2ccc(C#N)cc2F)nc2ccsc12` as the molecule, how does the EC50 [1] read?
A: Its EC50 is 30.4 nM.

Q: For `Cc1cc(C#N)cc(C)c1Oc1nc(Nc2ccc(C#N)c(F)c2F)nc2ccsc12`, which EC50 [1] is on record?
A: Its EC50 is 226 nM.

Q: Which EC50 [1] does the source give for `Cc1cc(/C=C/C#N)cc(C)c1Oc1nc(Nc2ccc(C#N)cc2F)nc2ccsc12` here?
A: Its EC50 is 6.34 nM.

Q: And the EC50 [2]?
A: The EC50 was 561 nM.

Q: Which EC50 [1] does the source give for `Cc1cc(/C=C/C#N)cc(C)c1Oc1nc(Nc2ccc(C#N)cc2C(F)(F)F)nc2ccsc12` here?
A: Its EC50 is 24.5 nM.

Q: And the EC50 [2]?
A: Its EC50 is 48.4 nM.

Q: For `Cc1cc(/C=C/C#N)cc(C)c1Oc1nc(Nc2ccc(C#N)c(C(F)(F)F)c2)nc2ccsc12`, which EC50 [1] is on record?
A: The EC50 was 146 nM.

Q: For `Cc1cc(/C=C/C#N)cc(C)c1Oc1nc(Nc2ccc(C#N)c(F)c2F)nc2sccc12`, which EC50 [1] is on record?
A: Its EC50 is 18.6 nM.

Q: And the EC50 [2]?
A: Its EC50 is 2350 nM.

Q: For `Cc1cc(C#N)cc(C)c1Oc1nc(Nc2ccc(C#N)c(F)c2)nc2cc[nH]c12`, which EC50 [1] is on record?
A: The EC50 was 2.89 nM.

Q: And the EC50 [2]?
A: Its EC50 is 29.4 nM.

Q: With `Cc1cc(C#N)cc(C)c1Oc1nc(Nc2ccc(C#N)c(F)c2)nc2ccccc12` as the molecule, how does the EC50 [1] read?
A: The EC50 was 8.07 nM.

Q: What about the EC50 [2] of the same molecule?
A: Its EC50 is 148 nM.

Q: For `Cc1cc(C#N)cc(C)c1Oc1nc(Nc2ccc(C#N)c(F)c2F)nc2sccc12`, which EC50 [1] is on record?
A: The EC50 was 40.3 nM.

Q: What does the source list for `O=C1Nc2ccc(Cl)cc2[C@@](C#CC2CC2)(C(F)(F)F)O1` [EFAVIRENZ]?
A: EC50 [1]: 2.31 to 2.49 nM; EC50 [2]: 186 to 260 nM

Q: With `Cc1cc(C#N)cc(C)c1Oc1nc(Nc2ccc(C#N)cc2)nc(N)c1Br` [ETRAVIRINE] as the molecule, how does the EC50 [1] read?
A: The EC50 was 2.55 to 3.13 nM.

Q: What about the EC50 [2] of the same molecule?
A: The EC50 was 32.2 to 37.9 nM.
